Hits are enriched below; roughly 1.9% of the tested compounds scored in any of these assays.
DNA FID counter-1: displaces DNA intercalator in HCV helicase counter-screen. DNA fluorescent intercalator displacement, fluorescence. AID 1845. inhibition, % at 7.9 µM. 290,000 tested, 0.17% active;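 also: higher means more ethidium bromide displaced from hairpin DNA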
NS3 helicase inh: HCV NS3 helicase inhibition | NS3 helicase DNA unwinding, Cy5 molecular beacon fluorescence | AID 1800 | 290,000 tested, 0.56% active | inhibition, % at 10.9 µM;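 active = inhibition above the mean of all tested compounds plus 3 SD, set per campaign, cut at about 35% in these data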
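test system = hepatitis C virus NS3 helicase domain fragment enzyme | reagent = annealed dual-labelled DNA beacon duplex, ATP-started | times = 1 h at 25 °C | detection = Cy5 fluorescence, 0 and 60 min reads | read-out basis = percent inhibition from t60/t0 fluorescence ratio | control set = DMSO and thioflavine S | replication = one well per compound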
IMP-1 inh-1: inhibitors of Pseudomonas aeruginosa IMP-1 metallo-beta-lactamase | purified IMP-1, nitrocefin hydrolysis, epi-absorbance fluorescence | inhibition, % at 5.6 µM | 290,000 tested, 0.45% active;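 active = inhibition above the mean plus 3 SD of all compounds in the same screening run, cut at about 4.5% in these data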
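System: Purified recombinant IMP-1 metallo-beta-lactamase enzyme | Measured by: Fluorescence quenching readout, ex 480/em 530 nm | Replication: Singlicate | Incubation: 15 min preincubation plus 25 min reaction at 25 °C | Evaluation: Percent inhibition from optical density relative to buffer-blank wells | Benchmarks: DMSO with and without IMP-1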
VIM-2 inh: blocks Pseudomonas aeruginosa VIM-2 metallo-beta-lactamase | AID 1527 | inhibition, % at 5.6 µM | purified VIM-2, nitrocefin hydrolysis, epi-absorbance fluorescence | 290,000 tested, 0.89% active;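 active = inhibition above the mean of all tested compounds plus 3 SD, cutoff set per screening run, cut at about 7.5% in these data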;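 also: red hydrolysis product quenches plate fluorescence so inhibitors raise well fluorescence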
IMP-1 inh-2: blocks IMP-1 metallo-beta-lactamase in VIM-2 selectivity screen; shares compounds with VIM-2 inh; purified IMP-1, nitrocefin hydrolysis, epi-absorbance fluorescence; inhibition, % at 5.6 µM; 1,300 tested, under 10 active; AID 1856; call rule not given here
VIM-2 FRET ctr: VIM-2 FRET inhibition, artifact counter-screen; shares compounds with VIM-2 inh; purified VIM-2, CCF2 FRET substrate hydrolysis; inhibition, % at 5.6 µM; 1,300 tested, 23% active; AID 1857;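 active = inhibition above the mean of all tested compounds plus 3 SD, cut at about 19% in these data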
TEM-1 counter-1: TEM-1 inhibition, counter-screen for VIM-2 inhibitors; shares compounds with VIM-2 inh; Purified TEM-1, nitrocefin hydrolysis, epi-absorbance fluorescence; inhibition, % at 5.6 µM; 1,300 tested, 3% active; AID 1866;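 active = inhibition above that campaign's mean inhibition plus 3 SD, cut at about 0.46% in these data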
Target sequence (P62593 whole entry, looked up): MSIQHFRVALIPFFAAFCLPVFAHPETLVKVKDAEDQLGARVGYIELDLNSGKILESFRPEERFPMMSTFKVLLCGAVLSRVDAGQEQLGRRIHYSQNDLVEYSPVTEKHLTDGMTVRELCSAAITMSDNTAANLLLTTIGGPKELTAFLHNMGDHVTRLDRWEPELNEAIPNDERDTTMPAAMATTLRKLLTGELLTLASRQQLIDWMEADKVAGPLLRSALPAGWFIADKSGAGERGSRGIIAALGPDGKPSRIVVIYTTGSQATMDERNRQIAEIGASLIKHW
VIM-2 inh conf: confirmation of P. aeruginosa VIM-2 metallo-beta-lactamase inhibitors. purified VIM-2, nitrocefin hydrolysis, epi-absorbance. inhibition, % at 5.6 µM. 1,300 tested, 96% active. shares compounds with VIM-2 inh. AID 2187;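 active = inhibition of the VIM-2 beta-lactamase enzyme above about 11% from the earlier first-round screen, limit read from the data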
VIM-2 confirm: VIM-2 inhibition, confirmation assay; shares compounds with IMP-1 inh-1; inhibition, % at 5.6 µM; 200 tested, 73% active; purified VIM-2 enzyme, nitrocefin absorbance; in the data active = inhibition above about 8%
TEM-1 counter-2: blocks E. coli TEM-1 beta-lactamase, VIM-2 IMP-1 counter-screen. 200 tested, 50% active. nitrocefin absorbance inhibition. shares compounds with IMP-1 inh-1. AID 2184. inhibition, % at 5.6 µM; in the data active = inhibition above about 0.66%
IMP-1 confirm: confirmation of P. aeruginosa IMP-1 metallo-beta-lactamase inhibitors; shares compounds with IMP-1 inh-1; purified IMP-1 enzyme, absorbance substrate hydrolysis; inhibition, % at 5.6 µM; 200 tested, 60% active; AID 2189; in the data active = inhibition above about 4.9%
NS3 helicase cf: HCV NS3 helicase inhibition, confirmation assay; shares compounds with NS3 helicase inh; AID 1943; inhibition, % at 10.9 µM; NS3 helicase DNA unwinding, Cy5 molecular beacon fluorescence; 1,600 tested, 31% active;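 active = inhibition above the mean of all tested compounds plus 3 SD, cutoff set per campaign, cut at about 36% in these data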
DNA FID counter-2: displaces DNA intercalator in HCV helicase counter-screen; DNA fluorescent intercalator displacement, fluorescence; inhibition, % at 7.9 µM; shares compounds with NS3 helicase inh; 1,600 tested, 4% active;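 also: higher means more displacement of ethidium bromide from the DNA hairpin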
Hits are given with their value; – = inactive; · = not tested or not shown. Rule as the data show it, unless noted: active = inhibition above about 37%; inactive = the rest.

SMILES	DNA FID counter-1	NS3 helicase inh	IMP-1 inh-1	VIM-2 inh	IMP-1 inh-2	VIM-2 FRET ctr	TEM-1 counter-1	VIM-2 inh conf	others
CN(CC(=O)N(CCO)Cc1ccccc1)S(=O)(=O)c1ccc2c(c1)c(=O)n(C)c(=O)n2C	–	–	–	–	·	·	·	·
COc1ccc(CNc2ccccc2SC)cc1OC	–	–	–	–	·	·	·	·
Cn1ccnc1SCC(=O)n1c2c(c3ccccc31)CCCC2	–	–	5.7	29	·	·	·	·	VIM-2 confirm=8.5;TEM-1 counter-2=–;IMP-1 confirm=–
CCCCC(=O)N(CCOC)c1nnc(-c2ccccc2C)s1	–	–	–	–	·	·	·	·
Cc1nn(-c2ccccc2)c(C)c1C(=O)OCc1ccc(C#N)cc1	–	–	–	–	·	·	·	·
O=C(O)c1cc(Cl)ccc1-c1ccc(/C=C/c2cc(C(F)(F)F)[nH]c(=O)n2)o1	–	–	–	–	·	·	·	·
O=C(CSc1nnc(NC(=O)c2ccccc2F)s1)NC1CCCC1	–	–	–	13	–	24	–	15
CC(=O)Nc1cccc(Oc2nc(C(F)(F)F)nc3ccccc23)c1	–	–	–	14	–	–	–	26
O=C1c2ccccc2-c2onc3c(N4CCN(CCO)CC4)cc(N4CCN(C(=O)c5ccco5)CC4)c1c23	–	–	–	14	–	–	–	18
CC(C)CCn1c(=O)c2sccc2n2c(CCCC(=O)N3CCC(N4CCCCC4)CC3)nnc12	–	–	–	13	–	–	–	17
Cc1cccc(-c2cc3nc(C)cc(NCCCN(C)C)n3n2)c1	–	–	–	–	·	·	·	·
CCN1CCN(c2ccc(NC(=O)c3cccc(N4CCCC4=O)c3)cc2)CC1	–	–	–	17	–	–	–	22
O=C(O)C(c1ccccc1)N1C(=O)c2cccc3cccc(c23)C1=O (configuration not stated)	–	–	–	20.4	–	38.5	–	26.8
Cc1cccc(NS(=O)(=O)c2ccc3c(c2)CCN3C(=O)CCC(=O)O)c1	–	–	–	–	·	·	·	·
C/C(CC(=O)Nc1c(C)cc(C)cc1C)=N\NC(=O)Cc1ccccc1	–	–	–	–	·	·	·	·
Nc1ccc(-c2c3ccc(=O)cc-3oc3cc(O)ccc23)cc1C(=O)O	–	–	51	70	·	·	·	·	VIM-2 confirm=59;TEM-1 counter-2=62;IMP-1 confirm=42
CCCCN(C)C(=O)c1nc2ccccn2c1CN1CCN(C(=O)c2cccs2)CC1	–	–	–	–	·	·	·	·
COc1ccc(S(=O)(=O)N2CCC(C(=O)NC3CCCCC3)CC2)cc1C	–	–	–	–	·	·	·	·
Cc1ccc(-c2nn3c(C)nnc3c3ccccc23)cc1S(=O)(=O)NC(C)(C)CO	–	–	–	22	–	–	–	37
O=C1c2cccc3cccc(c23)C(=O)N1CC1CCN(CC(O)COCc2ccc3c(c2)OCO3)CC1 (configuration not stated)	–	–	–	16	–	–	–	24
Oc1ccc(Cn2ccnc2)c2cccnc12	–	–	26	10	·	·	·	·	VIM-2 confirm=21;TEM-1 counter-2=–;IMP-1 confirm=44
COc1ccccc1NC(=O)N1C2CCCC1CC(NC(=O)c1ccccc1)C2 (configuration not stated)	–	–	–	–	·	·	·	·
Cn1cc(/C=C(\C(=O)O)C(C(=O)O)=C2CCCCC2)c2ccccc21	–	–	11	9.5	·	·	·	·	VIM-2 confirm=13;TEM-1 counter-2=–;IMP-1 confirm=10
O=C1C(=Cc2ccco2)C(=O)c2ccccc21	–	50	–	31	–	–	–	–	NS3 helicase cf=–;DNA FID counter-2=–
Cc1cc(C)c(S(=O)(=O)N2CCOC2CNC(=O)C(=O)NCCc2ccc(S(N)(=O)=O)cc2)c(C)c1 (configuration not stated)	–	–	–	–	·	·	·	·
SMILES	DNA FID counter-1	NS3 helicase inh	IMP-1 inh-1	VIM-2 inh	IMP-1 inh-2	VIM-2 FRET ctr	TEM-1 counter-1	VIM-2 inh conf	others
Cc1cccn2c(=O)c3cc(C(=O)NC4CCS(=O)(=O)C4)sc3nc12 (configuration not stated)	–	–	–	15	–	–	–	24
CN1CCN(C(=O)CSc2cc(=O)n(C)c3ccccc23)CC1	–	–	–	31	–	–	–	49
CSCC[C@H](NC(=O)[C@H](Cc1ccccc1)n1c(=O)[nH]c2ccccc2c1=O)C(=O)NCC1CCC(C(=O)O)CC1 (some centres not stated)	–	–	–	–	·	·	·	·
CN1CCN(S(=O)(=O)c2cccc3nsnc23)CC1	–	–	–	–	·	·	·	·
O=[N+]([O-])c1ccccc1/C=C/C=N/n1c(-c2ccccc2F)n[nH]c1=S	–	–	–	13	–	34	–	21
O=C(Nc1ccc(N2CCCC2=O)cc1)c1cccc(F)c1	–	–	–	–	·	·	·	·
CC(C)OCCCn1c(=O)c2ccccc2n2c(CCC(=O)N3CCN(c4ccccn4)CC3)nnc12	–	–	–	–	·	·	·	·
Oc1ccc(Cl)cc1CNc1ccc(Br)cn1	–	–	–	–	·	·	·	·
COc1ccc(Cc2nnc(NC(=O)c3cccs3)s2)cc1OC	–	–	–	–	·	·	·	·
Clc1cccc(-c2nc(NCCN3CCOCC3)c3ccccc3n2)c1	–	–	–	–	·	·	·	·
O=C(NCCSCc1ccc(Cl)cc1)c1cccs1	–	–	–	–	·	·	·	·
Cc1cc(-c2[nH]nc3c2C(c2ccsc2)C(C#N)=C(N)O3)c(C)s1 (configuration not stated)	–	–	–	–	·	·	·	·
Cc1nnc2c3ccccc3c(-c3ccccc3)nn12	–	–	–	24	–	–	1.9	43
CCCCSc1nnc(-c2ccccc2)c2ccccc12	–	–	–	–	·	·	·	·
O=C(O)c1ccccc1-c1ccc(/C=C/c2cc(C(F)(F)F)[nH]c(=O)n2)o1	–	–	5.5	8.2	·	·	·	·	VIM-2 confirm=15;TEM-1 counter-2=37;IMP-1 confirm=11
O=C(Nc1nnc2n1CCS2)c1ccc(Br)o1	–	–	–	–	·	·	·	·
CCc1cc(=O)oc2c(C)c(OCC(=O)NC3CC(C)(C)NC(C)(C)C3)ccc12	–	–	–	14	–	–	–	22
COc1ccc(/C=C/C(=O)NC(=S)Nc2ccc(S(=O)(=O)N=C(N)N)cc2)cc1OC	–	–	–	–	·	·	·	·
Cc1cccc(C2c3[nH]c4ccccc4c3CCN2C(=O)c2cc(CC(C)C)[nH]c(=O)n2)n1 (configuration not stated)	–	–	–	24.1	–	57.6	–	35.9
COCCCNC(=O)c1cc2c(-c3cccc(OC)c3)nn(C)c2s1	–	–	–	–	·	·	·	·
Cc1ccc(-c2csc3n[nH]c(=S)n23)cc1	–	–	–	46	–	70	–	57
O=C(Nc1cccnc1)c1ccc(S(=O)(=O)c2ccccc2)cc1	–	–	–	–	·	·	·	·
CCOc1ccc(Nc2nc(NCCN3CCOCC3)nc(OC)n2)cc1	–	–	38	42	·	·	·	·	VIM-2 confirm=–;TEM-1 counter-2=–;IMP-1 confirm=–
